IMP-1 inhibitor – blocks Pseudomonas aeruginosa IMP-1 metallo-beta-lactamase; purified IMP-1, nitrocefin hydrolysis, epi-absorbance fluorescence; inhibition, % at 5.6 µM; 290,000 tested, 0.45% active; AID 1556;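 active = inhibition above the mean plus 3 SD of all compounds in the same screening run, cut at about 4.5% in these data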;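 note: 0% = IMP-1 with DMSO and 100% = DMSO wells lacking enzyme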
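Assay system: purified recombinant IMP-1 beta-lactamase. Input: IMP-1 0.2 nM before substrate addition. Buffer or medium: Zinc- and detergent-supplemented HEPES buffer, pH 7.1. Schedule: 25 °C, 15 min preincubation, 25 min reaction. Signal: Epi-absorbance fluorescence, 480 nm excitation, 530 nm emission. Evaluation: percent inhibition from optical density relative to buffer-blank wells.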
bovine MsrA act – activators of bovine methionine sulfoxide reductase A | purified bovine MsrA, absorbance read-out | activation, % at 10.6 µM | 360,000 tested, 0.3% active; in the data active = activation above about 7.5%;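 note: 0% = vehicle and 100% = reference activator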
VIM-2 inh – blocks Pseudomonas aeruginosa VIM-2 metallo-beta-lactamase. purified VIM-2, nitrocefin hydrolysis, epi-absorbance fluorescence. AID 1527. inhibition, % at 5.6 µM. 290,000 tested, 0.89% active;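 active = inhibition above the mean of all tested compounds plus 3 SD, cutoff set per screening run, cut at about 7.5% in these data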;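 note: red hydrolysis product quenches plate fluorescence so inhibitors raise well fluorescence; 0% = enzyme with DMSO and 100% = DMSO without enzyme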
MsrA inh – inhibitors of bovine MsrA. purified bovine MsrA, absorbance read-out. 360,000 tested, 0.75% active. AID 651718. inhibition, % at 15.5 µM; in the data active = inhibition above about 4.5%;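 note: 0% = vehicle wells with enzyme and 100% = reference inhibitor wells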
PKA-R2B act – activates the human PKA-R2B holoenzyme complex; P22694+P31323; PKA-R2B holoenzyme dissociation, Cy5-IP20 fluorescence polarization; R2B truncated from residue 108, S112A mutant; 0% DMSO only, 100% 113 µM cGMP; activation, % at 11.4 µM; 340,000 tested, 0.079% active; AID 504700;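 active = activation above a cutoff set at the mean over all compounds plus 3 SD, cut at about 18% in these data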;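 note: higher means more holoenzyme dissociation and a rise in polarization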
Target sequence (P31323 whole entry, looked up, other chains not shown, the tested form may be a part): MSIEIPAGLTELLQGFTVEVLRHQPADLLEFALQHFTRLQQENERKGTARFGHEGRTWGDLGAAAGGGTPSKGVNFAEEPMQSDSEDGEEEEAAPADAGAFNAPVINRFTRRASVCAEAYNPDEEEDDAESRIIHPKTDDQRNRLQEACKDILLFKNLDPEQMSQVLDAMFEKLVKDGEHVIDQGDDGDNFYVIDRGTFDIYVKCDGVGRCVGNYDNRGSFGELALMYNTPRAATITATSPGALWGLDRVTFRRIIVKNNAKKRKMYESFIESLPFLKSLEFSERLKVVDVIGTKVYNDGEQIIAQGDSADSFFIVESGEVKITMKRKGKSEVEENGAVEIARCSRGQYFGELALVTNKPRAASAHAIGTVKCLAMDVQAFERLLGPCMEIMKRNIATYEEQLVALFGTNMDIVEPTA
PKA-R1A activ – activates the PKA-R1A holoenzyme complex; P00514+P68181; 340,000 tested, 0.083% active; PKA-R1A dissociation, Cy5-IP20 fluorescence polarization; scaled: DMSO 0%, 113 µM cGMP 100%; AID 504707; activation, % at 11.4 µM;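 active = percent activation above the mean of all tested compounds plus 3 SD, cut at about 19% in these data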;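 note: higher means more PKAc released from R1A so a rise in polarization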
MsrA act confirm – confirmation of bovine methionine sulfoxide reductase A activators; shares compounds with bovine MsrA act; activation, % at 10.6 µM; AID 602270; 1,000 tested, 12% active; purified bovine MsrA, absorbance read-out; in the data active = activation above about 4%;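 note: enzyme coupled to thioredoxin and thioredoxin reductase with NADPH; 0% = vehicle wells and 100% = reference activator wells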
Starred values were filed as active, the others as inactive; ! = a repeat was not active. Most compounds without a hit are left out; they make up all but 2.1% or so of the library.

How did COc1ccc(CCN2CC(C(=O)OCC(=O)N(C)CC(=O)Nc3ccccc3Cl)CC2=O)cc1OC (stereo unspecified) do in these assays?
bovine MsrA act: -1; MsrA inh: 0; PKA-R2B act: 9; PKA-R1A activ: -3

Results for Cc1cc(=O)n2c3ccccc3n(CC(O)CN3CCC(C)CC3)c2c1C#N (stereo unspecified) ?
IMP-1 inhibitor: 1; bovine MsrA act: -6; VIM-2 inh: 4; MsrA inh: 2; PKA-R2B act: 2; PKA-R1A activ: -8

How did O=C(O)C(=Cc1ccc([N+](=O)[O-])cc1)c1ccccc1 do in these assays?
MsrA inh: 3

What do the screens show for `Cc1ccc(S(=O)(=O)N2CCCN(C(=O)CNC(=O)c3cccc(C)c3)CC2)cc1`?
bovine MsrA act: -1; MsrA inh: 0; PKA-R2B act: -4; PKA-R1A activ: -7

What do the screens show for `CCn1c(SCC(=O)N2CCN(S(=O)(=O)c3ccccc3)CC2)nnc1-c1cccs1`?
IMP-1 inhibitor: -3; bovine MsrA act: 9.6*; VIM-2 inh: -3; MsrA inh: 1; PKA-R2B act: -5; PKA-R1A activ: 2; MsrA act confirm: -1

What do the screens show for `Cc1cccn2c(=O)c3cc(C(=O)NCC4CCCO4)c(=N)n(CCc4ccccc4)c3nc12` (stereo unspecified)?
IMP-1 inhibitor: -4; bovine MsrA act: -1; VIM-2 inh: 0; MsrA inh: -1; PKA-R2B act: 5; PKA-R1A activ: 5

Results for CCN(CC(=O)NCc1ccc(Cl)cc1)C(=O)c1ccc(C#N)cc1 ?
IMP-1 inhibitor: -2; bovine MsrA act: 16*; VIM-2 inh: -3; MsrA inh: -1; PKA-R2B act: 5; PKA-R1A activ: -4; MsrA act confirm: -1

What do the screens show for `O=C(NCc1ccccc1)c1ccc(Oc2ccc(C(=O)NCc3ccccc3)cc2)cc1`?
IMP-1 inhibitor: -2; bovine MsrA act: -1; VIM-2 inh: -1; MsrA inh: 0; PKA-R2B act: -1; PKA-R1A activ: 0

How did CCOc1ccccc1OCC(=O)NCc1ccco1 do in these assays?
IMP-1 inhibitor: -4; bovine MsrA act: -2; VIM-2 inh: -3; MsrA inh: 0; PKA-R2B act: 2; PKA-R1A activ: 2

How did Cn1c(SCc2cccc(Cl)c2)nc(C(F)(F)F)cc1=O do in these assays?
IMP-1 inhibitor: -2; bovine MsrA act: 8.4*; VIM-2 inh: -2; MsrA inh: -1; PKA-R2B act: -5; PKA-R1A activ: -8; MsrA act confirm: -5

Results for COc1ccc(N2CCN(C(c3nnnn3C3CCCC3)C(C)C)CC2)cc1 (stereo unspecified) ?
IMP-1 inhibitor: -2; bovine MsrA act: 8.9*; VIM-2 inh: -3; MsrA inh: 0; PKA-R2B act: 3; PKA-R1A activ: -1; MsrA act confirm: 0

Results for O=[N+]([O-])c1cc(Br)c(O)c(C=Nc2ccc(N3CCOCC3)cc2)c1 ?
IMP-1 inhibitor: 2; bovine MsrA act: 10*; VIM-2 inh: -2; MsrA inh: 1; PKA-R2B act: -67; PKA-R1A activ: -64; MsrA act confirm: 7.8*

What do the screens show for `COc1cccc(C(=O)Nc2cccc3ccccc23)c1`?
IMP-1 inhibitor: -2; bovine MsrA act: 20*; VIM-2 inh: -2; MsrA inh: 1; PKA-R2B act: -11; PKA-R1A activ: -2; MsrA act confirm: -1

How did C[C@H]1[C@@H](c2ccccc2)Oc2ccc(Cl)cc2S(=O)(=O)N1Cc1ccc(Cl)cc1 do in these assays?
MsrA inh: 0

Results for Cc1cc(C)c(S(=O)(=O)/N=C2\C=C(NS(=O)(=O)c3ccccc3)C(=O)c3ccccc32)c(C)c1 ?
IMP-1 inhibitor: -5; bovine MsrA act: 1; VIM-2 inh: -5; MsrA inh: 0; PKA-R2B act: -10; PKA-R1A activ: 6

What do the screens show for `COc1ccccc1CN1CCN(Cc2ccc3ccccc3c2)CC1`?
IMP-1 inhibitor: 0; bovine MsrA act: -2; VIM-2 inh: -3; MsrA inh: 0; PKA-R2B act: -1; PKA-R1A activ: 4

How did COc1ccc(C(C)=O)cc1CN1C(=O)C(C)N(c2ccc(C)cc2)C1=O (stereo unspecified) do in these assays?
IMP-1 inhibitor: -2; bovine MsrA act: 9.0*; VIM-2 inh: -1; MsrA inh: 1; PKA-R2B act: 1; PKA-R1A activ: -16; MsrA act confirm: -3

Results for Cc1cccc(NC(=S)N(CCN(C)C)Cc2cc3cccc(C)c3[nH]c2=O)c1 ?
IMP-1 inhibitor: -2; bovine MsrA act: 20*; VIM-2 inh: -2; MsrA inh: 1; PKA-R2B act: 2; PKA-R1A activ: -2; MsrA act confirm: -1

Results for O=C1NCCN(Cc2ccc(Cl)c(F)c2)C1CC(=O)N1CCCCO1 (stereo unspecified) ?
IMP-1 inhibitor: -1; bovine MsrA act: 8.6*; VIM-2 inh: 1; MsrA inh: -1; PKA-R2B act: 0; PKA-R1A activ: -6; MsrA act confirm: -2

How did COc1ccc2ccccc2c1/C=N/NC(=O)c1cccc(C)c1 do in these assays?
bovine MsrA act: 9.4*; MsrA inh: 2; PKA-R2B act: 0; PKA-R1A activ: 1; MsrA act confirm: -1

What do the screens show for `CN(C)c1cccc2c(S(=O)(=O)NCC3CCN(C(=O)C(=O)c4cc5ccccc5o4)CC3)cccc12`?
MsrA inh: 0

How did CC(=O)N(C)c1ccc(N=Nc2c(C)[nH]n(-c3ccccc3)c2=O)cc1 do in these assays?
IMP-1 inhibitor: -2; bovine MsrA act: 8.0*; VIM-2 inh: 5; MsrA inh: -1; PKA-R2B act: -5; PKA-R1A activ: 0; MsrA act confirm: -1

What do the screens show for `O=C(COC(=O)c1ccc(F)cc1F)c1ccc[nH]1`?
bovine MsrA act: -3; MsrA inh: 0; PKA-R2B act: -5; PKA-R1A activ: -4

What do the screens show for `CCN(CC)C1=N/C(=C\c2ccc(OC)cc2)C(=O)N1c1ccccc1`?
IMP-1 inhibitor: -3; bovine MsrA act: 20*; VIM-2 inh: -2; MsrA inh: 1; PKA-R2B act: 4; PKA-R1A activ: -14; MsrA act confirm: 0

How did CC1CCCC(NC(=O)Nc2cccs2)C1C (stereo unspecified) do in these assays?
IMP-1 inhibitor: -3; bovine MsrA act: 8.9*; VIM-2 inh: -5; MsrA inh: 1; PKA-R2B act: 5; PKA-R1A activ: 1; MsrA act confirm: -3

Results for O=C(Nc1cccc(C(=O)O)c1)Nc1cccc2ccccc12 ?
IMP-1 inhibitor: 0; bovine MsrA act: 8.3*; VIM-2 inh: -1; MsrA inh: 0; PKA-R2B act: -9; PKA-R1A activ: 0; MsrA act confirm: -1

How did Cc1ccnc(NC(=O)c2cccc(OC(F)F)c2)n1 do in these assays?
IMP-1 inhibitor: -1; bovine MsrA act: -3; VIM-2 inh: -1; MsrA inh: 0; PKA-R2B act: 2; PKA-R1A activ: -4

Results for O=C(O)C1CSC(CCc2ccccc2)N1 (stereo unspecified) ?
IMP-1 inhibitor: -2; bovine MsrA act: 7.8*; VIM-2 inh: -4; MsrA inh: 0; PKA-R2B act: -5; PKA-R1A activ: 1; MsrA act confirm: 1

Results for COc1cc(F)c(C2=CC(=O)C[C@H](c3ccc(Cl)cc3)C2)cc1F ?
bovine MsrA act: -4; MsrA inh: 2; PKA-R2B act: -14; PKA-R1A activ: -16

How did CCN1CCN(Cc2nnc(-c3ccc(C)cc3)o2)CC1 do in these assays?
IMP-1 inhibitor: -2; bovine MsrA act: -4; VIM-2 inh: 1; MsrA inh: 0; PKA-R2B act: 2; PKA-R1A activ: 2

Assay outcomes: PubChem BioAssay, The Scripps Research Institute Molecular Screening Center
